Data: ChEMBL document CHEMBL1122273, “5-sulfamoylorthanilic acids, a sulfonamide series with salidiuretic activity” (J Med Chem, 1983)
Activity calls are given as the source filed them. The calls are words filed in the database; no cut-off is given here.

Tests used:
Canis familiaris [1] = assay: Saluretic activity in the dog measured as concentration of Na+ in urinary excretion (2 animals/dose) at (dose 1.56 mg/Kg, po); assay type: functional, Canis lupus familiaris, Urine
Summary of the method: (§1)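 Male beagles trained to rest on a table and to accept stomach tube and catheter. Food withdrawn 24 h before, tap water ad libitum. Bladder emptied by catheter, then 20 mL/kg tap water by stomach tube. Catheterized hourly up to 8 h with 4 mL/kg water orally each time; first 2 h urine served as control. Oral dosing after second catheterization. Pooled 1–6 h urine; Na⁺/K⁺ by flame photometry, Cl⁻ argentometrically.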

Canis familiaris [2] = assay: Diuretic activity in the dog (2 animals/dose) at (dose 1.56 mg/Kg), when administered perorally; assay type: functional, Canis lupus familiaris, Urine
Summary of the method: (§2)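 Trained male beagles, fasted 24 h with tap water ad libitum. Bladder emptied by catheter, then 20 mL/kg tap water by stomach tube, with 4 mL/kg water at each hourly catheterization up to 8 h. The first 2 h of urine served as control. Oral dosing came after the second catheterization, and 1–6 h urine was pooled. Na⁺ and K⁺ were measured by flame photometry, Cl⁻ argentometrically, in mequiv/kg.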

Canis familiaris [3] = assay: Saluretic activity in the dog measured as concentration of K+ in urinary excretion (2 animals/dose) (dose 1.56 mg/kg, p.o.); assay type: functional, Canis lupus familiaris, Urine; conditions: route oral
Summary of the method: (§3)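 Male beagles trained to the procedures, food withdrawn 24 h before, tap water ad libitum. Bladder emptied by catheter, then 20 mL/kg tap water by stomach tube, plus 4 mL/kg orally at each hourly catheterization up to 8 h. The first 2 h of urine served as control. Compound given orally after the second catheterization. Urine from 1–6 h post-dose pooled; Na⁺ and K⁺ by flame photometry, Cl⁻ argentometrically, in mequiv/kg.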

Canis familiaris [4] = assay: Saluretic activity in the dog measured as concentration of Cl - in urinary excretion (2 animals/dose) at (dose 1.56 mg/Kg, po); assay type: functional, Canis lupus familiaris, Urine; summary of the method: as §3
Rattus norvegicus [5] = species: Rattus norvegicus; assay: Diuretic activity in the rats, determined by a modified Lipschitz test; assay type: functional, Urine
Summary of the method: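 Modified Lipschitz test: rats deprived of water 24 h, grouped in threes of similar weight in diuresis funnels. Oral dose of 50 mg/kg, suspended in 2% starch solution, by stomach tube.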

Rattus norvegicus [6] = species: Rattus norvegicus; assay: Saluretic activity in the rat measured as concentration of chloride in urine; assay type: functional
Summary of the method: (§4)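 Rats deprived of food 24 h, water ad libitum, dosed 50 mg/kg by stomach tube as suspension in 2% starch, no extra water load. Groups of three in diuresis funnels; urine over first 5 h collected. Na⁺ and K⁺ by flame photometry, Cl⁻ argentometrically; expressed as mequiv/kg.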

Rattus norvegicus [7] = species: Rattus norvegicus; assay: Saluretic activity in the rat measured as concentration of K+ in urine; assay type: functional; summary of the method: as §4
[8] = It is the ratio, measured as saluretic activity in the dog as concentration of Na+ in urinary excretion (dose 1.56 mg/Kg, po) to that of K; assay type: functional, Urine; summary of the method: as §2
[9] = It is the ratio, measured as saluretic activity in the dog as concentration of Cl- in urinary excretion (dose 1.56 mg/Kg, po) to that of (Na+)+(K+); assay type: functional, Urine; summary of the method: as §2
Rattus norvegicus [10] = species: Rattus norvegicus; assay: Saluretic activity in the rat measured as concentration of Na+ in urine; assay type: functional; summary of the method: as §4
Canis familiaris [11] = assay: Saluretic activity in the dog measured as concentration of Na+ in urinary excretion (2 animals/dose) at (dose 0.1 mg/Kg, po); assay type: functional, Canis lupus familiaris, Urine; summary of the method: as §1
Canis familiaris [12] = assay: Salidiuretic activity on the basis of the 1.56 mg/Kg po dog assay; compound was highly active; assay type: functional, organism-based; conditions: Canis lupus familiaris; Urine
Canis familiaris [13] = assay: Diuretic activity in the dog (2 animals/dose) at (dose 0.1 mg/Kg), when administered perorally; assay type: functional, Canis lupus familiaris, Urine; summary of the method: as §2
Canis familiaris [14] = assay: Saluretic activity in the dog measured as concentration of K+ in urinary excretion (2 animals/dose) at (dose 1.56 mg/Kg, po); assay type: functional, Canis lupus familiaris, Urine; summary of the method: as §1
Canis familiaris [15] = assay: Saluretic activity in the dog measured as concentration of K+ in urinary excretion (2 animals/dose) at (dose 0.1 mg/Kg, po); assay type: functional, Canis lupus familiaris, Urine; summary of the method: as §3
Canis familiaris [16] = assay: Saluretic activity in the dog measured as concentration of Cl - in urinary excretion (2 animals/dose) at (dose 0.1 mg/Kg, po); assay type: functional, Canis lupus familiaris, Urine; summary of the method: as §3
Rattus norvegicus [17] = assay: Salidiuretic activity on the basis of the 50 mg/kg po rat assay; compound was highly active; assay type: functional, organism-based; set-up: dose 50 mg/kg; conditions: Urine
[18] = It is the ratio, measured as saluretic activity in the dog as concentration of Cl- in urinary excretion (dose 0.1 mg/Kg, po) to that of (Na+)+(K+); assay type: functional, Urine; summary of the method: as §2
[19] = It is the ratio, measured as saluretic activity in the dog as concentration of Na+ in urinary excretion (dose 0.1 mg/Kg, po) to that of K; assay type: functional, Urine; summary of the method: as §2
Canis familiaris [20] = assay: Saluretic activity in the dog measured as concentration of Na+ in urinary excretion (2 animals/dose) at (dose 1.56 mg/Kg, perorally); assay type: functional, Canis lupus familiaris, Urine; summary of the method: as §1
Canis familiaris [21] = assay: Saluretic activity in the dog measured as concentration of Na+ in urinary excretion (2 animals/dose) at (dose 6.25 mg/Kg, perorally); assay type: functional, Canis lupus familiaris, Urine; summary of the method: as §1
Canis familiaris [22] = assay: Diuretic activity in the dog (2 animals/dose) at (dose 0.4 mg/Kg), when administered perorally; assay type: functional, Canis lupus familiaris, Urine; summary of the method: as §2
Canis familiaris [23] = assay: Diuretic activity in the dog (2 animals/dose) at (dose 6.25 mg/Kg), when administered perorally; assay type: functional, Canis lupus familiaris, Urine; summary of the method: as §2
Canis familiaris [24] = assay: Saluretic activity in the dog measured as concentration of K+ in urinary excretion (2 animals/dose) at (dose 0.4 mg/Kg, perorally); assay type: functional, Canis lupus familiaris, Urine; summary of the method: as §3
Canis familiaris [25] = assay: Saluretic activity in the dog measured as concentration of K+ in urinary excretion (2 animals/dose) at (dose 1.56 mg/Kg, perorally); assay type: functional, Canis lupus familiaris, Urine; summary of the method: as §3
Canis familiaris [26] = assay: Saluretic activity in the dog measured as concentration of Na+ in urinary excretion (2 animals/dose) at (dose 0.4 mg/Kg, perorally); assay type: functional, Canis lupus familiaris, Urine; summary of the method: as §1
Canis familiaris [27] = assay: Saluretic activity in the dog measured as concentration of K+ in urinary excretion (2 animals/dose) at (dose 6.25 mg/Kg, perorally); assay type: functional, Canis lupus familiaris, Urine; summary of the method: as §1
Canis familiaris [28] = assay: Saluretic activity in the dog measured as concentration of Cl - in urinary excretion (2 animals/dose) at (1.56 mg/Kg, perorally); assay type: functional, Canis lupus familiaris, Urine; summary of the method: as §3
Canis familiaris [29] = assay: Saluretic activity in the dog measured as concentration of Cl - in urinary excretion (2 animals/dose) at (dose 6.25 mg/Kg, perorally); assay type: functional, Canis lupus familiaris, Urine; summary of the method: as §3
Canis familiaris [30] = assay: Saluretic activity in the dog measured as concentration of Cl - in urinary excretion (2 animals/dose) at (dose 0.4 mg/Kg, perorally); assay type: functional, Canis lupus familiaris, Urine; summary of the method: as §3
[31] = It is the ratio, measured as saluretic activity in the dog as concentration of Cl- in urinary excretion (dose 0.4 mg/kg perorally) to that of (Na+)+(K+); assay type: functional, Urine; conditions: route oral; summary of the method: as §2
[32] = It is the ratio, measured as saluretic activity in the dog as concentration of Na+ in urinary excretion (dose 1.56 mg/Kg, perorally) to that of K; assay type: functional, Urine; summary of the method: as §2
[33] = It is the ratio, measured as saluretic activity in the dog as concentration of Na+ in urinary excretion (dose 6.25 mg/Kg, perorally) to that of K; assay type: functional, Urine; summary of the method: as §2
[34] = It is the ratio, measured as saluretic activity in the dog as concentration of Cl- in urinary excretion (dose 6.25 mg/Kg, perorally) to that of (Na+)+(K+); assay type: functional, Urine; summary of the method: as §2
[35] = It is the ratio, measured as saluretic activity in the dog as concentration of Na+ in urinary excretion (dose 0.4 mg/Kg, perorally) to that of K; assay type: functional, Urine; summary of the method: as §2
[36] = It is the ratio, measured as saluretic activity in the dog as concentration of Cl- in urinary excretion ( perorally) to that (Na++K+)
Canis familiaris [37] = assay: Salidiuretic activity on the basis of the 1.56 mg/Kg po dog assay; Compound was highly active; assay type: functional, organism-based; conditions: Canis lupus familiaris; Urine
Rattus norvegicus [38] = assay: Salidiuretic activity on the basis of the 50 mg/kg po rat assay; Compound was active; conditions: Urine

Row | Compound | Saluretic activity (Canis familiaris [1]) | Diuretic activity (Canis familiaris [2]) | Saldiuretic activity (Canis familiaris [4]) | Diuretic activity (Rattus norvegicus [5]) | Saluretic activity (Rattus norvegicus [6]) | Saluretic activity (Rattus norvegicus [7]) | Ratio [8] | Ratio [9] | Saluretic activity (Rattus norvegicus [10]) | also measured
1 | CCCC[S+]([O-])c1cc(NCc2ccco2)c(S(=O)(=O)[O-])cc1S(N)(=O)=O.[Na+] (configuration not stated) | 0.89 m equiv 6hr-1 kg-1 | 34.9 ml kg-1 6hr-1 | 1.43 m equiv 6hr-1 kg-1 | 1 mL/kg | 1.4 m equiv 5hr-1 kg-1 | 1 m equiv 5hr-1 kg-1 | 3 | 1 | 0.9 m equiv 5hr-1 kg-1 | Saldiuretic activity (Canis familiaris [3]): 0.35 (m equiv) 6hr-1 kg-1
2 | NS(=O)(=O)c1cc(S(=O)(=O)[O-])c(NCc2cccs2)cc1S(=O)(=O)C1CCCCC1.[Na+] | 5.4 m equiv 6hr-1 kg-1 | 66.7 ml kg-1 6hr-1 | 6.39 m equiv 6hr-1 kg-1 | 4 mL/kg | 8.7 m equiv 5hr-1 kg-1 | 2.2 m equiv 5hr-1 kg-1 | 5.1 | 1 | 7.3 m equiv 5hr-1 kg-1 | Saluretic activity (Canis familiaris [11]): 3.18 m equiv 6hr-1 kg-1; Saldiuretic activity (Canis familiaris [12]): Active; Diuretic activity (Canis familiaris [13]): 47.4 ml kg-1 6hr-1; Saluretic activity (Canis familiaris [14]): 1.05 m equiv 6hr-1 kg-1; Saldiuretic activity (Canis familiaris [15]): 0.41 m equiv 6hr-1 kg-1; Saldiuretic activity (Canis familiaris [16]): 3.54 m equiv 6hr-1 kg-1; Saldiuretic activity (Rattus norvegicus [17]): Active; Ratio [18]: 1; Ratio [19]: 7.7
3 | NS(=O)(=O)c1cc(S(=O)(=O)[O-])c(NCc2ccco2)cc1Cl.[Na+] | – | 42.4 ml kg-1 6hr-1 | – | 2.8 mL/kg | 8.3 m equiv 5hr-1 kg-1 | 2.3 m equiv 5hr-1 kg-1 | – | – | 7.1 m equiv 5hr-1 kg-1 | Saluretic activity (Canis familiaris [20]): 2.61 m equiv 6hr-1 kg-1; Saluretic activity (Canis familiaris [21]): 4.36 m equiv 6hr-1 kg-1; Diuretic activity (Canis familiaris [22]): 37 ml kg-1 6hr-1; Diuretic activity (Canis familiaris [23]): 66.5 ml kg-1 6hr-1; Saluretic activity (Canis familiaris [24]): 0.19 m equiv 6hr-1 kg-1; Saluretic activity (Canis familiaris [25]): 0.53 m equiv 6hr-1 kg-1; Saluretic activity (Canis familiaris [26]): 0.45 m equiv 6hr-1 kg-1; Saldiuretic activity (Canis familiaris [27]): 0.78 m equiv 6hr-1 kg-1; Concentration of Cl- (Canis familiaris [28]): 3.24 m equiv 6hr-1 kg-1; Saldiuretic activity (Canis familiaris [29]): 4.74 m equiv 6hr-1 kg-1; Saluretic activity (Canis familiaris [30]): 0.69 m equiv 6hr-1 kg-1; Ratio [31]: 1.1; Ratio [32]: 4.9; Ratio [33]: 5.6; Ratio [34]: 0.9; Ratio [35]: 2.3; Ratio [36]: 1
4 | CN(c1ccccc1)c1cc(NCc2cccs2)c(S(=O)(=O)[O-])cc1S(N)(=O)=O.[Na+] | 5.86 m equiv 6hr-1 kg-1 | 70.6 ml kg-1 6hr-1 | 7.03 m equiv 6hr-1 kg-1 | 1.8 mL/kg | 2 m equiv 5hr-1 kg-1 | 0.7 m equiv 5hr-1 kg-1 | 4.3 | 0.95 | 1.8 m equiv 5hr-1 kg-1 | Saldiuretic activity (Canis familiaris [14]): 1.37 mequiv kg-1 6hr-1; Saldiuretic activity (Canis familiaris [37]): Active; Saldiuretic activity (Rattus norvegicus [38]): Active
